# Screening data: PubChem, several laboratories
# This is a sample that favours compounds with a hit; in the whole collection about 11% have one here.
# S1P3 agonist: S1P3 (human) receptor agonism; Q99500; S1P3 NFAT-BLA reporter cells, FRET ratio; relative to 1 µM S1P, basal subtracted; activation, % at 4.5 µM; hit rate 0.1% among 60,000; AID 373;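 active = activation above the screen-wide mean plus 3 SD, cut at about 4.5% in these data, passing the limit was not always enough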
#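 Measure – % activation relative to 1 µM S1P (100%), per plate · System – stable CHO line with human S1P3, Gα16, NFAT-BLA reporter · Timing – cells plated overnight, compound 4 h 37 °C, substrate 2 h RT · Technique – fluorescent BLA substrate, ex 405 nm, em 460/535 nm ratio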
# S1P1 ag-PAM: S1P1 (human) agonism or agonism potentiation | activation, % at 9.5 µM | S1P1 CRE-bla cells, forskolin, beta-lactamase FRET, potentiator mode; S1P1 agonist co-added at EC20, 2 nM; 100% = saturating reference agonist, 0% = basal | P21453 | hit rate 0.57% among 56,000;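 active = activation above a cutoff set at the mean activation of all tested compounds plus 3 SD, cut at about 54% in these data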;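 also: forskolin at 4 µM as EC80 and the EC20 agonist is SEW2871; 100% = SEW2871 at its EC100 plus forskolin at EC80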
# D1 mod: allosterically modulates the human D1 dopamine receptor | P21728 | HEK293 D1, CRE-luciferase, dopamine EC30 potentiation; actives deviate in either direction | B-score at 10 µM | hit rate 5.9% among 58,000 | AID 641;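 active = luminescence count or its row- and column-corrected plate score outside the 99.7% band of the plate's sample wells, on either side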
# M1 antag: antagonists of rat M1 muscarinic receptor; CHO-M1 cells, Fluo-4 calcium, ACh EC80 antagonist mode; active compounds read low; B-score at 10 µM; hit rate 3.4% among 64,000;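 active = calcium fluorescence response, raw or row-and-column corrected B-score, differing from the plate sample mean either way at a set confidence level, mostly lower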
# Target sequence (P08482 whole entry, looked up): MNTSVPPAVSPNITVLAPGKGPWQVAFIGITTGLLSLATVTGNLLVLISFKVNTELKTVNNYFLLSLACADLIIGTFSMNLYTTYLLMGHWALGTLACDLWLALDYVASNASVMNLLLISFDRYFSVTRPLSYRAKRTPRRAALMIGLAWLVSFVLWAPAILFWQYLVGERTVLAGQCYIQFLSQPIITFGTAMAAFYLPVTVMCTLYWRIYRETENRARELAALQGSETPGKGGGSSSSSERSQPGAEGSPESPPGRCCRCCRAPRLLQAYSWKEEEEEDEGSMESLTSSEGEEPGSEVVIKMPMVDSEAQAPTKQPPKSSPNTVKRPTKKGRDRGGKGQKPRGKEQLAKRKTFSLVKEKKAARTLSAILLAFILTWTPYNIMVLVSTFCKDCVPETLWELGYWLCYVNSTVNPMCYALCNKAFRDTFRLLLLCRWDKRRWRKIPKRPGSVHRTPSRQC
# M1 ag: agonists of M1 muscarinic receptor; CHO-M1 cells, Fluo-4 calcium fluorescence, agonist mode; active compounds read high; B-score at 10 µM; hit rate 3% among 64,000; AID 626;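 active = fluorescence rise, raw or as B-score row- and column-corrected plate score, outside the 99.7% band of its plate's samples, either direction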
# D1 mod confirm: confirmation of human D1 dopamine receptor allosteric modulators; luminescence at 10 µM; HEK293 D1 CRE-luciferase, dopamine EC30 potentiation; active compounds read high; hit rate 88% among 2,200; shares compounds with D1 mod;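 active = luminescence in either of two replicates above the same-plate mean plus 3 SD of the low-dose dopamine control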
# D1 no dopamine: secondary test of D1 modulators: activity without dopamine; HEK293 D1 CRE-luciferase, luminescence, no dopamine; active compounds read high; hit rate 0.8% among 1,900; luminescence at 10 µM; shares compounds with D1 mod; in the data active = luminescence above about 3900
# Isoprot counter: alters isoproterenol CRE-luciferase response in HEK293 cells. shares compounds with D1 mod. HEK293 D1 CRE-luciferase, isoproterenol EC30 counter-screen; active compounds read high. luminescence at 10 µM. hit rate 63% among 2,200;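 active = luminescence in either replicate above plate mean of wells with a partly effective reference agonist dose plus 3 SD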;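 also: isoproterenol raises cAMP through native beta-adrenoceptor Gs so signal bypasses D1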
# An asterisk follows results filed as active; x = no result given.
SMILES,S1P3 agonist,S1P1 ag-PAM,D1 mod,M1 antag,M1 ag,D1 mod confirm,D1 no dopamine,Isoprot counter
Cc1ccc(CC(=O)N2CCC(c3nc4c(nnn4Cc4ccccc4)c(=O)[nH]3)CC2)cc1,-2,-6,4.9*,0.82,0.25,7652,1488,2644
O=C(CCCNS(=O)(=O)c1ccc(Br)cc1)N1CC[C@@]2(O)CCCC[C@H]2C1,-1,3,-0.017,-0.52,-0.21,x,x,x
O=C(CSc1nnc(COc2ccccc2Cl)o1)NC(=O)NC1CCCC1,-1,18,-1.3,-0.72,0.79,x,x,x
CC(=O)C(C)Oc1ccc2c3c(c(=O)oc2c1C)CCCC3 (centres undefined),-1,2,3.2*,-0.23,-0.77,9268*,1608,4820*
O=C(O)C1CC=CCC1C(=O)Nc1ccccc1Cl (centres undefined),1,15,0.13,0.62,-0.16,x,x,x
COc1cc2c(cc1OC)C1=C(C#N)CCC(=O)N1CC2,1,x,13*,0.54,0.052,16416*,1868,9696*
CCSc1nc(N2CCOCC2)c2ccccc2n1,1,-35,10*,0.92,0.13,15840*,x,3736*
O=c1c(=O)n(O)c2ccccc2n1O,-1,-6,0.1,0.22,-0.19,x,x,x
Cn1cnnc1SCc1ccc(-c2ccc(Br)cc2)o1,0,14,-0.32,-0.55,0.006,x,x,x
CCOC(=O)c1c(C2CC2)csc1NC(C)=O,0,x,4.9*,0.57,2.3,9548*,1704,3168
c1csc(Cc2nn3c(-c4n[nH]c5c4CCC5)nnc3s2)c1,-1,-42,3.4*,-0.52,0.47,8576*,1600,3740*
COc1ccc(CN2C(=O)c3cccnc3C2Nc2cc(Cl)c(OC)cc2OC)cc1 (centres undefined),0,3,6.5*,-1.7,-0.88,10420*,x,3872*
COc1cc2c(cc1OC)C(=NCCC(=O)O)NC(C)(C)C2,0,9,-0.035,0.8,-0.25,x,x,x
Cc1ccc(Cn2nnc3c(=O)[nH]c(C4CCN(C(=O)Cc5cccs5)CC4)nc32)cc1,-1,-34,-0.022,-0.76,-0.061,x,x,x
N#CC1=C(N)N(c2ccccc2)C(c2ccco2)C1(C#N)C#N (centres undefined),-1,7,7.7*,0.011,-0.74,5392,1576,2456
CCNc1nc(SCc2ccccc2)nc(N2CCOCC2)n1,0,2,23*,-0.55,0.7,17404*,x,5532*
N#Cc1c2c(c(NCc3ccco3)n3c1nc1ccccc13)CCC2,-1,-28,-0.27,-0.057,-0.49,x,x,x
Cc1cc(-c2ccccc2)c(C#N)c(SCC(N)=O)n1,-1,-6,5*,0.96,0.011,8124*,1568,2596
COc1ccccc1CNC(=O)CN(c1ccc(C)cc1)S(=O)(=O)c1c(C)n[nH]c1C,0,11,0.12,0.78,0.81,x,x,x
O=C(c1ccccc1Cl)N1CCC(c2nc3c(nnn3Cc3ccco3)c(=O)[nH]2)CC1,-2,1,6.1*,0.044,-0.89,11824*,1716,3316*
CCCCn1c(SCC(=O)N2CCOCC2)nnc1-c1cccs1,-1,5,1.9,0.16,0.59,x,x,x
COc1ccc(Cn2c(CCCO)nc3ccccc32)cc1OC,2,-17,14*,0.056,0.1,15968*,1476,6660*
O=C(Nn1nnnc1Nc1ccccc1)C12CC3CC(CC(C3)C1)C2,x,x,-0.45,0.47,-1.6,x,x,x
CCOc1ncccc1C(=O)OCc1ccc(C(=O)OC)o1,1,-5,8*,-0.031,0.13,16096*,1680,5020*
CCC(C)(C)NC(=O)CN(C(=O)c1snc(C(N)=O)c1N)c1ccc2c(c1)OCCO2,-1,-14,6.6*,-0.55,-1.7,4748,1392,2492
SMILES,S1P3 agonist,S1P1 ag-PAM,D1 mod,M1 antag,M1 ag,D1 mod confirm,D1 no dopamine,Isoprot counter
COc1c(S(=O)(=O)n2nc(C)cc2C)ccc(Cl)c1Cl,0,-38,3.6*,-0.18,0.91,12296*,1576,2628
CSCC[C@H](NC(=O)NCc1ccc(F)cc1)C(=O)O,0,7,0.16,0.51,-1.3,x,x,x
CCC(C)(C)n1c(=O)[nH]c2c(c1=O)CCC2,0,-30,4.3*,0.33,-0.33,6624,1544,2776
CCCc1nc2sc3ccccc3c(=O)c2c(=O)n1Cc1ccco1,0,1,4.6*,0.85,-1.5,9128*,1636,3532
O=C(OCc1nc2ccc(Cl)cc2n1CCO)c1ccc2c(c1)OCO2,-1,-13,x,-0.34,2.3,x,x,x
c1ccc(Cn2nnc3c(N4CCCCCC4)ncnc32)cc1,0,-29,6.4*,-0.2,0.094,7556*,1448,3604*
CCOC(=O)c1oc2ccccc2c1NC(=O)c1cccc(OC)c1OC,0,-52,16*,-0.041,0.61,20936*,1800,4908*
CCOC(=O)c1c(N)sc2c1CCCC2,0,-7,5.2*,-0.086,-0.051,15712*,1680,3320*
Cc1oc2nc(SCCCC(=O)NCCO)nc(N)c2c1C,0,3,-0.1,0.14,0.76,x,x,x
Cc1nnc(NC(=O)C2CCCN(S(=O)(=O)Cc3ccccc3)C2)s1 (centres undefined),x,x,-0.32,0.24,0.59,x,x,x
COc1ccc(-n2nnnc2SCC(=O)Nc2cccc(C)n2)cc1OC,0,-8,3.1,0.35,-0.058,x,x,x
N=c1c(C(=O)NC2CCCCC2)cc2c(=O)n3ccccc3nc2n1CCN1CCOCC1,0,12,0.22,0.2,0.61,x,x,x
Cc1ccc2[nH]c3c(c2c1)CN(C(=O)CN1CCN(Cc2ccc4c(c2)OCO4)CC1)CC3,1,24,-1.4,-1.6,0.065,x,x,x
CC12C=CC3(CN(Cc4ccccc4)C(=O)C3C1C(=O)NC1CC1)O2 (centres undefined),x,x,0.16,0.15,-0.17,x,x,x
CCOC(=O)N1CCN(CCC(=O)Nc2ccc(OC(F)(F)F)cc2)CC1,-1,-20,-0.49,-1.5,0.44,x,x,x
Nc1nc(Nc2ccc(Cl)cc2Cl)nc(C(F)(F)F)n1,0,-37,11*,-1.2,0.64,13920*,x,3436*
CSc1nc2c(c(=O)n1Cc1ccccc1)SC(C)C2 (centres undefined),-1,-9,5.4*,-0.73,1.1,8668*,1704,3304*
CCOC(=O)N1CCC(NC(=O)c2cc(C(=O)Nc3ccc(OC)c(OC)c3)ccc2CO)CC1,-1,-8,-0.2,0.49,0.31,x,x,x
CN(C(=O)CSc1nc(N)nn1-c1ccccc1)c1ccccc1,0,-19,11*,0.054,-0.68,6016,1696,2588
